Tests used:
[1] = tested on: Rattus norvegicus; assay: Angiotensin I(AI) response to return to 70% of the pretreatment control response was determined at a dose of 3 mg/kg; format: functional
[2] = tested on: Rattus norvegicus; assay: Inhibition of blood pressure increase produced by iv injection of angiotensin I in conscious normotensive rats at a dose of 30 mg/kg; format: functional
[3] = tested on: Rattus norvegicus; assay: Base line of mean aortic blood pressure in the conscious Renal hypertensive rat was determined after oral administration of 3 mg/kg; format: functional; conditions: Artery
Summary of the method: (§1)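 Male CD albino rats were clipped at four weeks old, and hypertension developed over 3–4 weeks. Rats weighed 280–320 g at cannulation and had chronic aortic cannulae implanted 2–4 days before testing. Only rats with mean aortic pressure above 160 mmHg were used. Dosing was oral in 4% gum acacia (2 mL/kg). One-minute running averages were recorded every 30 min and reported as mean ± SEM, two-tailed p < 0.05.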

[4] = tested on: Rattus norvegicus; assay: Inhibition of blood pressure increase produced by iv injection of angiotensin I in conscious normotensive rats at a dose of 3 mg/kg; format: functional
[5] = tested on: Rattus norvegicus; assay: Maximum effect on blood pressure in the conscious Renal hypertensive rat after oral administration of 30 mg/kg; format: functional; summary of the method: as §1
[6] = tested on: Rattus norvegicus; assay: Change in mean aortic blood pressure expressed in hours after an oral administration of 3 mg/kg in conscious renal hypertensive rats
[7] = tested on: Rattus norvegicus; assay: Angiotensin I(AI) response to return to 70% of the pretreatment control response was determined at a dose of 3 mg/kg, iv; format: functional
[8] = tested on: Rattus norvegicus; assay: Base line of mean aortic blood pressure in the conscious Renal hypertensive rat was determined after oral administration of 30 mg/kg; format: functional, Artery
[9] = tested on: Rattus norvegicus; assay: Angiotensin I(AI) response to return to 70% of the pretreatment control response was determined at a dose of 30 mg/kg, po; format: functional
[10] = tested on: Rattus norvegicus; assay: Change in mean aortic blood pressure expressed in hours after an oral administration of 30 mg/kg in conscious renal hypertensive rats
[11] = tested on: Rattus norvegicus; assay: Change in mean aortic blood pressure expressed in hours after an oral administration of 3 mg/kg in conscious normotensive rats; format: functional, Artery
[12] = biological target: Angiotensin-converting enzyme (Cavia porcellus); assay: Inhibition of guinea pig serum Angiotensin I converting enzyme
[13] = tested on: Rattus norvegicus; assay: Change in mean aortic blood pressure expressed in hours after an oral administration of 30 mg/kg in conscious renal hypertensive rats; remark: listed apart in the source

With `C[C@H](CC(=O)[C@H](Cc1ccccc1)NC(=O)c1ccccc1)C(=O)N1CCC[C@H]1C(=O)O` the AI recovery time [1] was 73 min, the inhibition in vivo at 30 mg/kg [2] was 100% and the Mean aortic blood pressure at 3 mg/kg [3] was 209 mmHg. It also gave an inhibition in vivo at 3 mg/kg [4] of 100%, a Mean aortic blood pressure [5] of 159 mmHg and a Change [6] of -40 mmHg. The AI recovery time [7] was 73 min, the Mean aortic blood pressure [8] was 197 mmHg and the AI recovery time [9] was 143 min. The Change [10] was -38 mmHg.

With `CCCCCC(=O)N[C@@H](Cc1ccccc1)C(=O)CCC(=O)N1CCCC1C(=O)O` (stereo not given in full) the Change [11] was -2 mmHg, the “Mean aortic blood pressure” value [5] was 191 mmHg and the “Mean aortic blood pressure” value [8] was 193 mmHg. The I50 [12] was 47 nM.

For `C[C@@H](CC(=O)[C@@H](Cc1ccccc1)NC(=O)c1ccccc1)C(=O)N1CCC[C@H]1C(=O)O`, the “Mean aortic blood pressure” value [5] was 163 mmHg, the “Mean aortic blood pressure” value [8] was 183 mmHg and the Change [13] was -20 mmHg.

With `CCCCOC(=O)NC(Cc1ccccc1)C(=O)CC(C)C(=O)N1CCCC1C(=O)O` (stereo not given) the “Mean aortic blood pressure” value [5] was 176 mmHg, the “Mean aortic blood pressure” value [8] was 188 mmHg and the I50 [12] was 29 nM. The Change [13] was -12 mmHg.

For `O=C(N[C@@H](Cc1ccccc1)C(=O)CCC(=O)N1CCC[C@H]1C(=O)O)c1ccccc1`, the inhibition in vivo at 30 mg/kg [2] was 48%, the inhibition in vivo at 3 mg/kg [4] was 57% and the “Mean aortic blood pressure” value [8] was 190 mmHg. The Change [13] was -12 mmHg.

`C[C@@H](CC(=O)[C@H](Cc1ccccc1)NC(=O)c1ccccc1)C(=O)N1CCC[C@H]1C(=O)O` was tested, and the inhibition in vivo at 30 mg/kg [2] was 71%, the inhibition in vivo at 3 mg/kg [4] was 74% and the “Mean aortic blood pressure” value [5] was 173 mmHg. For the same molecule, the AI recovery time [7] was 71 min, the “Mean aortic blood pressure” value [8] was 189 mmHg and the AI recovery time [9] was greater than 180 min. For the same molecule, the Change [13] was -16 mmHg.

With `C[C@H](CS)C(=O)N1CCC[C@H]1C(=O)O` [CAPTOPRIL] the inhibition in vivo at 30 mg/kg [2] was 69%, the inhibition in vivo at 3 mg/kg [4] was 95% and the “Mean aortic blood pressure” value [5] was 99 mmHg.

For `CCCCCCCC(=O)N[C@@H](Cc1ccccc1)C(=O)CCC(=O)N1CCCC1C(=O)O` (stereo not given in full), the “Mean aortic blood pressure” value [5] was 167 mmHg, the “Mean aortic blood pressure” value [8] was 182 mmHg and the I50 [12] was 650 nM. It also gave a Change [13] of -15 mmHg.

With `C[C@H](CC(=O)[C@@H](Cc1ccccc1)NC(=O)c1ccccc1)C(=O)N1CCC[C@H]1C(=O)O` the Change [11] was -22 mmHg, the “Mean aortic blood pressure” value [5] was 166 mmHg and the “Mean aortic blood pressure” value [8] was 188 mmHg.

In the case of `CCCCCCCCCC(=O)N[C@@H](Cc1ccccc1)C(=O)CCC(=O)N1CCCC1C(=O)O` (stereo not given in full), the Change [11] is reported as -21 mmHg, the “Mean aortic blood pressure” value [5] is reported as 176 mmHg and the “Mean aortic blood pressure” value [8] is reported as 197 mmHg. For the same molecule, the I50 [12] was 6500 nM.

`CCCCOC(=O)NC(Cc1ccccc1)C(=O)CCC(=O)N1CCCC1C(=O)O` (stereo not given) was tested, and the “Mean aortic blood pressure” value [5] was 160 mmHg, the “Mean aortic blood pressure” value [8] was 175 mmHg and the I50 [12] was 210 nM. The Change [13] was -15 mmHg.

— ChEMBL document CHEMBL1122140, “Derivatives of the potent angiotensin converting enzyme inhibitor 5(S)-benzamido-4-oxo-6-phenylhexanoyl-L-proline: effect of changes at positions 2 and 5 of the hexanoic acid portion” (J Med Chem, 1982)
